The values that follow come from ChEMBL document CHEMBL1142330, “Omega-(2-Naphthyloxy) amino alkanes as a novel class of anti-hyperglycemic and lipid lowering agents” (Bioorg Med Chem, 2008).

Test [1] relates to Rattus norvegicus. The test is described as follows: Antidiabetic activity in sucrose loaded albino Sprague-Dawley rat model assessed as decrease in blood glucose level at 100 mg/kg, po. Type of test: functional. Put shortly:
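Male Sprague–Dawley rats were fasted overnight and used in groups of five. Baseline blood was taken, then test sample was gavaged at 100 mg/kg. A sucrose load of […] followed 30 min later.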

Test [2] has as its system Rattus norvegicus. The test can be described thus: Antidiabetic activity in streptozotocin-induced diabetic albino Sprague-Dawley rat model assessed as decrease in blood glucose level at 100 mg/kg, po. Type of test: functional. An outline of the steps: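 Overnight-fasted rats received streptozotocin 60 mg/kg i.p. in 100 mM citrate buffer, pH 4.5. After 48 h, animals with glucometer glucose of 200–400 mg/dl were grouped (n=6). Sample in 1% gum acacia was given orally at 100 mg/kg; controls received vehicle.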

Test [3] deals with Rattus norvegicus. The test can be described thus: Antidiabetic activity in sucrose challenged streptozotocin-induced diabetic albino Sprague-Dawley rat model assessed as decrease in blood glucose level at 100 mg/kg, po. The format is functional. Put shortly: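 Diabetes was induced in overnight-fasted rats with streptozotocin 60 mg/kg i.p. in 100 mM citrate buffer, pH 4.5. Rats with glucose of 150–250 mg/dl at 48 h were selected. A sucrose load of 2.5 g/kg was given 30 min after oral dosing. Glucose was measured at 30–300 min and 24 h. Food was withheld, water allowed.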

In test [4] the test system is Rattus norvegicus. The test can be described thus: Inhibition of cholesterol level in triton treated Charles Foster rat at 100 mg/kg, po. The format is functional. Put shortly:
(§1)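 Male Charles Foster rats (200–225 g) were used, six per group. They received Triton WR-1339 200 mg/kg i.p. together with oral compound at 100 mg/kg in 2% aqueous gum acacia, over 18 h; vehicle controls were included. Rats were then fasted overnight and bled retro-orbitally. Serum total cholesterol, phospholipids and triglyceride were assayed.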

Test [5] relates to Rattus norvegicus. The test is described as follows: Inhibition of phospholipids level in triton treated Charles Foster rat at 100 mg/kg, po. Type of test: functional. An outline of the steps: as §1
Test [6] deals with Rattus norvegicus. The test is described as follows: Inhibition of triglyceride level in triton treated Charles Foster rat at 100 mg/kg, po. Type of test: functional. Put shortly: as §1
For test [7], the system named is Mus musculus. The test can be described thus: Antidiabetic activity in db/db mouse at 100 mg/kg after 5 hrs on day 3. The format is functional.
Test [8] has as its system Mus musculus. The test can be described thus: Antidiabetic activity in db/db mouse at 100 mg/kg after 24 hrs on day 3. The format is functional.
In test [9] the target is T1, Peroxisome proliferator-activated receptor gamma (Homo sapiens, UniProt P37231).
T1 sequence (P37231 whole entry): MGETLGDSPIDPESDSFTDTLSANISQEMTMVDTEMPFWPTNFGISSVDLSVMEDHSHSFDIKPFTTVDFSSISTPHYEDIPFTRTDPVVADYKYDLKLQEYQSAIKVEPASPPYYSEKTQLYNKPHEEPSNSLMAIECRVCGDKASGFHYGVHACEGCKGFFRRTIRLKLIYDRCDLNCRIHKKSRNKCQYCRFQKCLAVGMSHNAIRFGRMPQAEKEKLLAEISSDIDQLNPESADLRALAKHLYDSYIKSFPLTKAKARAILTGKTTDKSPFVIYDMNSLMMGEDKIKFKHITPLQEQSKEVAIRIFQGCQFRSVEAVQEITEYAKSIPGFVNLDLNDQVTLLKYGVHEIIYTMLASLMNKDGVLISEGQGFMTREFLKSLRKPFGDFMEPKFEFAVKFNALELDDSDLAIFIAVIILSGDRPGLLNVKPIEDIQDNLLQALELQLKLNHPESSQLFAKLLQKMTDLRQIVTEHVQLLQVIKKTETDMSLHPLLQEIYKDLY
The test is described as follows: Binding affinity at PPARgamma.

Test [10] relates to Rattus norvegicus. The test can be described thus: Antidiabetic activity in glucose loaded albino Sprague-Dawley rat model assessed as decrease in blood glucose level at 100 mg/kg, po. Type of test: functional. Put shortly:
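Rats in groups of five were bled at baseline, then gavaged with test sample at 100 mg/kg. A glucose load of 2 g/kg was given 30 min later. Blood was collected at 30, 60, 90 and 120 min.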

For test [11], the system named is Syrian golden hamster. The test is described as follows: Inhibition of triglyceride level in Syrian golden hamster at 300 umol/kg after 10 days. The format is functional. The note with it: Mesocricetus auratus, 240 h.
Test [12] has as its system Syrian golden hamster. The test can be described thus: Inhibition of cholesterol level in Syrian golden hamster at 300 umol/kg after 10 days. The format is functional. The settings on record: Mesocricetus auratus, 240 h.
Test [13] has as its system Syrian golden hamster. The test is described as follows: Inhibition of HDL level in Syrian golden hamster at 300 umol/kg after 10 days. The format is functional. The settings on record: Mesocricetus auratus, 240 h.
In test [14] the test system is Syrian golden hamster. The test can be described thus: Inhibition of glucose level in Syrian golden hamster at 300 umol/kg after 10 days. The format is functional. The note with it: Mesocricetus auratus, 240 h.
Test [15] concerns Syrian golden hamster. The test is described as follows: Inhibition of glycerol level in Syrian golden hamster at 300 umol/kg after 10 days. Type of test: functional. The settings on record: Mesocricetus auratus, 240 h.
Test [16] concerns the target T2, Peroxisome proliferator-activated receptor alpha (Homo sapiens) (UniProt Q07869).
T2 sequence (whole entry): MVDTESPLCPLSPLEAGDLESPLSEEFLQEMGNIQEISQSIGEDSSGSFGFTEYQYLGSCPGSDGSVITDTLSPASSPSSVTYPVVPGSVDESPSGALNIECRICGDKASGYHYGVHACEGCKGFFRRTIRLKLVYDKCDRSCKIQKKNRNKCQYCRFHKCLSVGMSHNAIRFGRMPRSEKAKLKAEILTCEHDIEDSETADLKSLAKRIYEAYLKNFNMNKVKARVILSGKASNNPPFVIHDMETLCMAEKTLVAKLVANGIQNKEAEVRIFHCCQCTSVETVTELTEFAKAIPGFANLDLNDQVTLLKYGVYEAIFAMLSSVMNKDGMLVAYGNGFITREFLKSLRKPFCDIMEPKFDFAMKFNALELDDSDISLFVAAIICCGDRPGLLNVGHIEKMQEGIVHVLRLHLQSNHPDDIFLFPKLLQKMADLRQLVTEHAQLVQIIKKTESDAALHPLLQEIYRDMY
The test can be described thus: Inhibition of PPARalpha at 50 uM.

Test [17] deals with T3, Peroxisome proliferator-activated receptor delta (Homo sapiens) (UniProt Q03181).
T3 sequence (whole entry): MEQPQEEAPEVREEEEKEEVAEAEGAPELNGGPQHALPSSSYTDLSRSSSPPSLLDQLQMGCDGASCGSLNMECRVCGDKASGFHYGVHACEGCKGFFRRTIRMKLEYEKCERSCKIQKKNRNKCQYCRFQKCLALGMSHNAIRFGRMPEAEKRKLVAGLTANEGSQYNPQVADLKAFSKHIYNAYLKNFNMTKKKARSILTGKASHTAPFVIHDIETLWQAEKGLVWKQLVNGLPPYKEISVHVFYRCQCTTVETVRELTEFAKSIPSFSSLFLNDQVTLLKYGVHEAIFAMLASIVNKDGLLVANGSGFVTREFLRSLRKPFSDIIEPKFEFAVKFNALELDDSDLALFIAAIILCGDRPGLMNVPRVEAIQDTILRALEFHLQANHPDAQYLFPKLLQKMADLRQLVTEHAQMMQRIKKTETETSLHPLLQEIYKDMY
The test is described as follows: Inhibition of PPARdelta at 3 uM.

The test system of test [18] is Syrian golden hamster. The test is described as follows: Inhibition of free fatty acids level in Syrian golden hamster at 300 umol/kg after 10 days. Type of test: functional. The note with it: Mesocricetus auratus, 240 h.

As to `COc1ccc(NCCCOc2ccc3ccccc3c2)cc1`, the inhibition in vivo at 100 mg/kg was found to be 31% in test [1]; 28.5% in test [2]; 73.8% in [3]; 32.4% in [4]; 38% in test [5]; 28% in [6]. Moreover, the inhibition in vivo at 100 mg/kg in test [7] stood at 22.4%; in test [8] it was 28.9%; in test [10] it was 33.6%. In test [9], this molecule registered an EC50 of 33.8 µM. Besides, the inhibition in vivo at 300 µmol/kg in test [11] is 48%; in test [12], 14%; in [13], 15%; in [14], 31%; in test [15], 14%. Besides, the results for the inhibition in [16] and in test [17] were 44.5% and 42.6%, respectively.

Regarding `CCOC(=O)CN(CCCOc1ccc2ccccc2c1)c1ccc(OC)cc1`, the inhibition in vivo at 100 mg/kg amounted to 45.4% in test [1]; 6.9% in test [2]; 5.6% in [3]; 21.2% in test [4]; 26% in test [5]; 15% in test [6]. Further, the figures for the inhibition in vivo at 100 mg/kg in test [7], in test [8] and in [10] were 12%, 15.4% and 25.9%, respectively. The molecule also registered an EC50 in test [9] of 4.8 µM. For the same molecule, the inhibition in vivo at 300 µmol/kg was determined as 68% in test [11]; 22% in [12]; 16% in test [13]; 34% in [14]; 7.3% in test [15]; 48% in test [18]. Besides, the inhibition in test [16] was 33.5%; in test [17], 29.6%.

By inhibition in vivo is commonly meant how much of the control response was suppressed. A word on the EC50: it is the midpoint of the concentration-response curve. A lower EC50 goes with higher potency in that assay. What is called inhibition is how much of the control response was suppressed. Higher therefore signals strong suppression.
